Results on 1 compound are retold here after ChEMBL document CHEMBL2176900, “Design and synthesis of a novel series of bicyclic heterocycles as potent γ-secretase modulators” (J Med Chem, 2012).

pIC50: −log10 of the molar value.

As a reminder, the bioavailability is dose-corrected exposure relative to a reference, in per cent. One may read the pIC50 as −log10 of the IC50, conventionally taken in molar units.

Series [1] deals with Rattus norvegicus. In words: Antialzheimer activity in Sprague-Dawley rat assessed as amyloid beta 38 level in CSF at 10 mg/kg, po at 2 hrs by ELISA relative to control. The class given is functional. Summed up: (§1)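 Male Sprague-Dawley rats (180-220 g), fasted overnight, were given 10 mg/kg by gastric intubation as a 5 mg/mL suspension in 0.5% methocellulose. At 2, 4, 7 and 25 h, 50 μL CSF was taken from the cisterna magna under isoflurane, then brain was collected. Aβ37/38/40/42 were measured by MesoScale Discovery sandwich immunoassays. Results are mean % change versus T = 0 h, n = 5.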
(In general: In an ELISA, binding on a coated surface is turned into a signal by an enzyme label.)

Series [2] in a line: Plasma concentration in beagle dog at 20 mg/kg, po at 4 hrs. It is filed as ADME, organism-based, Canis lupus familiaris. More on the design: dose 20 mg/kg, route oral.
Series [3] concerns Mus musculus. Put plainly: Antialzheimer activity in po dosed CD1 mouse assessed as amyloid beta 42 level in brain at 4,8 and 24 hrs by ELISA. The class given is functional, organism-based. In short, it runs like this:
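Overnight-fasted male CD1 SPF mice got one oral dose (10 or 30 mg/kg) formulated in 20% Captisol in water. Right brain hemisphere was homogenized in 0.4% DEA/50 mM NaCl with protease inhibitors and spun at 221300g. Supernatant was neutralized with Tris-HCl pH 6.8. Aβ42 was measured by ELISA (C-terminal JRF/cAβ42/26 capture, fluorogenic peroxidase read ex 320/em 420 nm). Values are mean % change vs T = 0 h, n = 4.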

A short description of series [4]: Oral bioavailability in Sprague-Dawley rat at 10 mg/kg. The class given is ADME, organism-based. To be noted: in vivo.
Another series relates to Brain. Put plainly: Drug uptake in CD1 mouse brain at 10 mg/kg, po at 24 hrs by LC-MS/MS analysis. The class given is ADME, organism-based. Further details: dose 10 mg/kg, route oral. Conditions: in vivo, BLD = below limit of detection. Summed up:
(§2)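 Overnight-fasted male CD1 mice received one oral dose (10 or 30 mg/kg) in 20% Captisol. After sacrifice, the left brain hemisphere was stored at −18 °C. Compound level was quantified by a qualified LC-MS/MS method, alongside EDTA plasma spun at 1900g, 4 °C. n = 4 per time point.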

Series [5] in a line: Drug uptake in CD1 mouse brain at 10 mg/kg, po at 4 hrs by LC-MS/MS analysis. The class given is ADME, organism-based. More on the design: dose 10 mg/kg, route oral. To be noted: read-out: Drug uptake. Summed up: as §2
Series [6] concerns Mus musculus. In words: Inhibition of gamma-secretase in CD1 mouse assessed as total amyloid beta level in brain at 30 mg/kg, po at 24 hrs by ELISA relative to control. It is filed as functional. More on the design: scale not given: the % may be the effect or the level left. Summed up:
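Fasted male CD1 SPF mice were dosed orally at 10 or 30 mg/kg in 20% Captisol. Right hemisphere was homogenized in 0.4% DEA/50 mM NaCl and the high-speed supernatant neutralized. Aβtotal ELISA used N-terminal JRF/rAβ/2 capture, biotinylated 4G8 and streptavidin-peroxidase, then a fluorogenic substrate (ex 320/em 420 nm). Standards spanned 10000–0.3 pg/mL. Values are % change vs T = 0 h, n = 4.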

The test system of series [7] is Mus musculus. Put plainly: Antialzheimer activity in CD1 mouse assessed as amyloid beta 38 level in brain at 30 mg/kg, po at 24 hrs by ELISA relative to control. The class given is functional. In short, it runs like this:
(§3)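 Male CD1 SPF mice, fasted overnight, got a single oral dose of 10 or 30 mg/kg. At each time point the right brain hemisphere was homogenized in 0.4% DEA/50 mM NaCl with protease inhibitors and spun at 221300g for 50 min. The supernatant was neutralized with Tris-HCl pH 6.8. Aβ38 or Aβ42 was read by sandwich ELISA with a fluorogenic peroxidase substrate (ex 320/em 420 nm). Results are mean % change versus T = 0 h, n = 4.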

The test system of series [8] is Mus musculus. In words: Antialzheimer activity in CD1 mouse assessed as amyloid beta 38 level in brain at 10 mg/kg, po at 24 hrs by ELISA relative to control. It is filed as functional. In short, it runs like this:
as §3

Series [9] has as its system Mus musculus. Put plainly: Antialzheimer activity in CD1 mouse assessed as amyloid beta 38 level in brain at 10 mg/kg, po at 4 hrs by ELISA relative to control. The class given is functional. In short, it runs like this: as §3
The subject of another series is Salmonella typhimurium. Put plainly: Genotoxicity against Salmonella typhimurium by AMES 2 test. It is filed as toxicity, organism-based. To be noted: salmonella enterica subsp. enterica serovar typhimurium.
Another series concerns the target T1, Cytochrome P450 1A2 (Homo sapiens, UniProt P05177).
T1 sequence (P05177 whole entry): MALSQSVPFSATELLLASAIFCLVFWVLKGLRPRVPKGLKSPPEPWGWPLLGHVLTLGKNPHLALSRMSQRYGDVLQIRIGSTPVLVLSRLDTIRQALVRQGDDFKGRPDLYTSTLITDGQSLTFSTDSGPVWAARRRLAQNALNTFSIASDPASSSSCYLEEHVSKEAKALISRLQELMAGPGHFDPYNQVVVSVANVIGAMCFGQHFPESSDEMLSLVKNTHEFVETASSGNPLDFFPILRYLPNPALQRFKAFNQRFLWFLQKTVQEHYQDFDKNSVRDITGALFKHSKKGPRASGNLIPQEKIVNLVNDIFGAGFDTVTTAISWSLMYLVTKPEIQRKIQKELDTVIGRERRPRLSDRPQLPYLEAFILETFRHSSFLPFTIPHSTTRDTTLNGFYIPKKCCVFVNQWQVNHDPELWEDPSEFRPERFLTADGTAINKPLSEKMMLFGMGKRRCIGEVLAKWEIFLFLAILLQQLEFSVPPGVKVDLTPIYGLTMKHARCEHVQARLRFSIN
Put plainly: Inhibition of CYP1A2 in human liver microsomes using phenacetin as substrate. It is filed as ADME, Microsome. On the technique in general: Microsomes from liver hold many membrane-bound enzymes, among them those of drug oxidation.

Another series deals with Cytochrome P450 2C9 (Homo sapiens, UniProt P11712). Put plainly: Inhibition of CYP2C9 in human liver microsomes using tolbutamide as substrate. It is filed as ADME, Microsome.
Another series addresses Cytochrome P450 3A4 (Homo sapiens, UniProt P08684). Put plainly: Inhibition of CYP3A4 in human liver microsomes using midazolam as substrate. It is filed as ADME, Microsome.
Series [10] is described as follows: Drug metabolism in human liver microsomes at 1 uM after 15 mins by ion-trap mass spectrophotometry. The class given is ADME, Microsome. Conditions: read-out: Drug metabolism.
A further series concerns Plasma. Put plainly: Plasma concentration in CD1 mouse at 10 mg/kg, po at 48 hrs by LC-MS/MS analysis. Further details: dose 10 mg/kg, route oral. It is filed as ADME, organism-based. Conditions: in vivo, BLD = below limit of detection. In short, it runs like this: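 Mice received a single 10 or 30 mg/kg oral dose. Plasma was sampled at several time points up to 48 h, with EDTA plasma obtained by centrifugation at 1900g, 10 min, 4 °C. Compound was quantified by LC-MS/MS, n = 4.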

Series [11] deals with Rattus norvegicus. In words: Antialzheimer activity in Sprague-Dawley rat assessed as amyloid beta 42 level in brain at 10 mg/kg, po at 25 hrs by ELISA relative to control. The class given is functional. Summed up:
as §1

Series [12] concerns Rattus norvegicus. In words: Antialzheimer activity in Sprague-Dawley rat assessed as amyloid beta 40 level in CSF at 10 mg/kg, po at 25 hrs by ELISA relative to control. It is filed as functional. Summed up: as §1
The test system of series [13] is Rattus norvegicus. In words: Antialzheimer activity in Sprague-Dawley rat assessed as amyloid beta 40 level in CSF at 10 mg/kg, po at 4 hrs by ELISA relative to control. It is filed as functional. In short, it runs like this:
as §1

In series [14] the test system is Canis familiaris. In words: Antialzheimer activity in beagle dog assessed as amyloid beta 42 level in cerebrospinal fluid at 20 mg/kg, po at 4 hrs by ELISA relative to control.
Series [15] relates to Canis familiaris. Put plainly: Antialzheimer activity in beagle dog assessed as amyloid beta 40 level in cerebrospinal fluid at 20 mg/kg, po at 8 hrs by ELISA relative to control.

Sequence of Cytochrome P450 2C9 (P11712 whole entry): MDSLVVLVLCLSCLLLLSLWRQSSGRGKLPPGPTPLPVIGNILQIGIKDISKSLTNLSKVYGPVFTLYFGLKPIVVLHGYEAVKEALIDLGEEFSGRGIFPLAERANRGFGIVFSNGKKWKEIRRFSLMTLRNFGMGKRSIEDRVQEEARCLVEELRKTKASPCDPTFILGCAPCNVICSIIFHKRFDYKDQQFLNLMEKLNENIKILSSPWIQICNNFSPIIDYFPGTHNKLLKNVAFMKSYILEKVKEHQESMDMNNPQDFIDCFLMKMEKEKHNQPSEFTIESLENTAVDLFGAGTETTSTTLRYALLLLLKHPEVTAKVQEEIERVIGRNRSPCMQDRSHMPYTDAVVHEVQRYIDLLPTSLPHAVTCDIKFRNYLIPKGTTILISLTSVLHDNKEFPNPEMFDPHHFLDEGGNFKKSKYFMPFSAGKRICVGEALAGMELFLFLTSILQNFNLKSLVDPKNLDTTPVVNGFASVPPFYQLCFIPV
Sequence of Cytochrome P450 3A4 (P08684 whole entry): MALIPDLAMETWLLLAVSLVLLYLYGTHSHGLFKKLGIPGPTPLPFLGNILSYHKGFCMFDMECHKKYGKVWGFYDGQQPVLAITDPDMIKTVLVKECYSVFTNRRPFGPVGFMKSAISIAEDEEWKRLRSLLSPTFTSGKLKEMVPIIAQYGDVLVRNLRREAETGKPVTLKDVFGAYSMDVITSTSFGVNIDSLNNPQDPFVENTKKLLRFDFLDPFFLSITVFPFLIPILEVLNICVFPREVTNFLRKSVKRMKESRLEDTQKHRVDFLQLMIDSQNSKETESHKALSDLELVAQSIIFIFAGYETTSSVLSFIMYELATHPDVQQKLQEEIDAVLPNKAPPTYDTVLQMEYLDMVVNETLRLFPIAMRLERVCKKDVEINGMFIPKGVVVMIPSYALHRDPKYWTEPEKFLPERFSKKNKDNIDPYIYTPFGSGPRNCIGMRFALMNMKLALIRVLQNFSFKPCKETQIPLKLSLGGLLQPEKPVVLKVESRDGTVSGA

For the compound `COc1nc(Nc2cccc3c2nc(-c2ccc(F)cc2)n3C)ccc1-n1cnc(C)c1`, the Activity in the series on Rattus norvegicus [1] was 162%; in the series with Mus musculus [3] it was “Dose-dependent effect”; in the series on Mus musculus [6], 104%; in the series with Mus musculus [7], 101%; with Mus musculus [8], 83%; in the series on Mus musculus [9] it was 141%. Besides, the Activity entry is “Non-toxic” with Salmonella typhimurium; 92% in the series with Rattus norvegicus [11]; 83% with Rattus norvegicus [12]; 60% with Rattus norvegicus [13]; 81% with Canis familiaris [14]; 64% in the series with Canis familiaris [15]. The concentration at 4 h worked out at 4.1 µM in series [2] and 2.8 µM in series [5]. In addition, the bioavailability in series [4] came to 95%. Also, the Drug uptake result in the series on Brain is “BLD”. Moreover, the pIC50 is below 4.52 against Cytochrome P450 1A2, 4.66 against Cytochrome P450 2C9 and 5.06 against Cytochrome P450 3A4. In addition, the metabolised at 0.25 h, 1 µM in series [10] is 6%. In the series with Plasma, the Cp entry is recorded as “BLD”.
